Measurements as given in ChEMBL document CHEMBL4219168, “Design, synthesis, and evaluation of l-cystine diamides as l-cystine crystallization inhibitors for cystinuria” (Bioorg Med Chem Lett, 2018).
Activity calls are given as the source filed them. The rule behind the calls is not given here.

What was measured:
Cystine [1] = assay: Inhibition of L-cystine crystallization assessed as increase in apparent aqueous solubility after 72 hrs by fluorescence assay
Summary of the method: (§1)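 Dose-response curves were run in supersaturated aqueous L-cystine, with apparent solubility read by fluorescence assay. EC2x is the effective concentration that doubles the apparent solubility of L-cystine in water. The ratio is the potency gain over the CDME control.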

Cystine [2] = assay: Inhibition of L-cystine crystallization assessed as increase in apparent aqueous solubility after 72 hrs by fluorescence assay relative to CDME; summary of the method: as §1
Cystine [3] = assay: Inhibition of L-cystine crystallization assessed as increase in apparent aqueous solubility at 2 to 10 uM after 72 hrs by fluorescence assay relative to CDME
Cystine [4] = assay: Inhibition of L-cystine crystallization assessed as increase in apparent aqueous solubility at 2 to 10 uM after 72 hrs by fluorescence assay
Summary of the method: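 Supersaturated L-cystine in Millipore water was spiked 1:100 with 1 mM or 200 μM diamide stock, giving final 10 μM or 2 μM. Mixtures were held at 25 °C for 72 h. Apparent L-cystine solubility was then read with an in-house fluorescence assay. CDME served as positive control and water as blank.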

| EC2 (Cystine [1]) | fold change (FC) (Cystine [2]) | inhibition (Cystine [3]) | inhibition (Cystine [4]) | Structure (SMILES) |
| --- | --- | --- | --- | --- |
| 0.26 µM | 24.5 | – | – | CN1CCN(C(=O)[C@@H](N)CSSC[C@H](N)C(=O)N2CCN(C)CC2)CC1 |
| – | – | inactive | inactive | CN[C@@H](CSSC[C@H](NC)C(=O)N1CCOCC1)C(=O)N1CCOCC1 |
| 2.02 µM | 3.2 | – | – | N[C@@H](CSSC[C@H](N)C(=O)NCCO)C(=O)NCCO |
| 6.37 µM | – | – | – | COC(=O)[C@@H](N)CSSC[C@H](N)C(=O)OC |
| – | – | inactive | inactive | CCN(CC)C(=O)[C@H](CSSC[C@H](NC)C(=O)N(CC)CC)NC |
| – | – | inactive | inactive | CN[C@@H](CSSC[C@H](NC)C(=O)NC1CC1)C(=O)NC1CC1 |
| 1.59 µM | 4 | – | – | N[C@@H](CSSC[C@H](N)C(=O)N1CCCCC1)C(=O)N1CCCCC1 |
| – | – | inactive | inactive | CN[C@@H](CSSC[C@H](NC)C(=O)N1CCCCC1)C(=O)N1CCCCC1 |
| 0.86 µM | 7.4 | – | – | N[C@@H](CSSC[C@H](N)C(=O)N1CCOCC1)C(=O)N1CCOCC1 |
| – | – | inactive | inactive | CN[C@@H](CSSC[C@H](NC)C(=O)N(C)C)C(=O)N(C)C |
| – | – | inactive | inactive | CN[C@@H](CSSC[C@H](NC)C(=O)N1CCCC1)C(=O)N1CCCC1 |
| 3.53 µM | 1.8 | – | – | N[C@@H](CSSC[C@H](N)C(=O)NC1CC1)C(=O)NC1CC1 |
| – | – | inactive | inactive | CN[C@@H](CSSC[C@H](NC)C(=O)NCCO)C(=O)NCCO |
